For 25 compounds, ED1.5 and Max results are on record in ChEMBL document CHEMBL1123792, “Nonsteroidal cardiotonics. 1. 2-Pyridyl-6,7-dihydro-3H,5H-pyrrolo[2,3-f]benzimidazol-6-ones, a novel class of cardiotonic agents” (1987).

Assay [1] has as its system Rattus norvegicus. Put plainly: Effective dose required to produce an increase in dP/dt50, blood pressure by 1500 mmHg/s was determined in rat by intravenous administration. It is filed as functional. In short, it runs like this:
(§1)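 Anesthetized rats, dP/dt50, BP and HR (HR from LVP by pulse counter) recorded continuously. Increasing single bolus doses into jugular vein, 0.5 mL/kg, 10 min apart. Values read 10 min post-injection as steady state, not 1–3 min peak. ED1.5 = dose raising dP/dt50 by 1500 mmHg/s; max = peak rise from control; usually mean of four.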

Assay [2] has as its system Rattus norvegicus. Put plainly: Maximum increase in dP/dt recorded in mmHg/s at the dose 1.0 mg/kg administered intravenously in rat. It is filed as functional. As to conditions: route intravenous. In short, it runs like this:
as §1

Assay [3] deals with Felis catus. Put plainly: Effective dose required to produce an increase in dP/dt50, blood pressure by 1500 mmHg/s was determined in cat by intravenous administration. The format is functional. In short, it runs like this: (§2)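 Cats of either sex on pentobarbitone (45 mg/kg ip, then 0.1 mg/kg × min infusion), ventilated, open chest. Dextran 10 mL/kg iv, then desacetylmepitranolol 0.3 mg/kg iv for β-blockade failure. LVP/HR via Millar tip in left ventricle; BP, dP/dt50. Rising iv bolus doses 10 min apart, read at 10 min. ED1.5 = dose raising dP/dt50 by 1500 mmHg/s; usually mean of four.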

Assay [4] deals with Rattus norvegicus. Nature of the assay: Maximum increase in dP/dt recorded in mmHg/s at the dose 10.0 mg/kg administered intravenously in rat. It is filed as functional. The note with it: route intravenous. The method, boiled down: as §1
The subject of assay [5] is Canis familiaris. Put plainly: Maximum increase in dP/dt recorded in mmHg/s at the dose 1.0 mg/kg administered intravenously in dog. It is filed as functional, Canis lupus familiaris. As to conditions: route intravenous. The method, boiled down: (§3)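 Conscious mongrel dogs (both sexes, 25–30 kg), chronically instrumented via left thoracotomy, used ≥10 days after surgery. Femoral artery BP, Millar tip LV pressure, femoral vein injection. dP/dt taken at LVP 60 mmHg. Increasing iv doses 10 min apart, readings every 10 min. ED1.5 = dose raising dP/dt by 1500 mmHg/s; max = peak rise from control; usually mean of four.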

Assay [6] concerns Felis catus. Put plainly: Maximum increase in dP/dt recorded in mmHg/s at the dose 0.3 mg/kg administered intravenously in cat. The format is functional. As to conditions: route intravenous. The method, boiled down:
as §2

For assay [7], the system named is Rattus norvegicus. Nature of the assay: Maximum increase in dP/dt recorded in mmHg/s at the dose 0.1 mg/kg administered intravenously in rat. It is filed as functional. As to conditions: route intravenous. The method, boiled down: as §1
Assay [8] has as its system Canis familiaris. Nature of the assay: Effective dose required to produce an increase in dP/dt50, blood pressure by 1500 mmHg/s was determined in dog by intravenous administration. It is filed as functional, Canis lupus familiaris. In short, it runs like this: as §3
The test system of assay [9] is Felis catus. Nature of the assay: Maximum increase in dP/dt recorded in mmHg/s at the dose 1.0 mg/kg administered intravenously in cat. It is filed as functional. As to conditions: route intravenous. The method, boiled down: as §2
In assay [10] the test system is Rattus norvegicus. Nature of the assay: Maximum increase in dP/dt recorded in mmHg/s at the dose 3.0 mg/kg administered intravenously in rat. It is filed as functional. The note with it: route intravenous. The method, boiled down:
as §1

The subject of assay [11] is Canis familiaris. Nature of the assay: Maximum increase in dP/dt recorded in mmHg/s at the dose 3.0 mg/kg administered intravenously in dog. It is filed as functional, Canis lupus familiaris. On the set-up: unit not given here. As to conditions: route intravenous. The method, boiled down:
as §3

Assay [12] concerns Felis catus. Put plainly: Maximum increase in dP/dt recorded in mmHg/s at the dose 10.0 mg/kg administered intravenously in cat. It is filed as functional. The note with it: route intravenous. In short, it runs like this:
as §2

Assay [13] relates to Felis catus. Nature of the assay: Maximum increase in dP/dt recorded in mmHg/s at the dose 3.0 mg/kg administered intravenously in cat. It is filed as functional. The note with it: route intravenous. The method, boiled down: as §2
Assay [14] concerns Felis catus. Nature of the assay: Maximum increase in dP/dt recorded in mmHg/s at the dose 0.1 mg/kg administered intravenously in cat. As to conditions: route intravenous. The format is functional. The method, boiled down: as §2
The test system of assay [15] is Canis familiaris. Put plainly: Maximum increase in dP/dt recorded in mmHg/s at the dose in parentheses administered intravenously in dog. It is filed as functional, Canis lupus familiaris. The method, boiled down:
as §3

For `CCCCc1ccc(-c2nc3cc4c(cc3[nH]2)C(C)(C)C(=O)N4)nc1`, the ED1.5 in [1] was above 3 mg/kg.
On to `CC1(C)C(=O)Nc2cc3[nH]c(-c4ccnc(Cl)c4)nc3cc21`, for which the ED1.5 in [1] and in assay [3] was 0.07 mg/kg each time. Besides, the Max in [2] amounted to 3900 mmHg/s.
Consider `CCC1(CC)C(=O)Nc2cc3[nH]c(-c4ccncc4)nc3cc21`, for which the ED1.5 in [1] was above 3 mg/kg. Also, the Max in assay [4] is 1900 mmHg/s.
Turning to `CC(C)CC1C(=O)Nc2cc3[nH]c(-c4ccncc4)nc3cc21` (configuration not stated), the ED1.5 in assay [1] was above 3 mg/kg.
In the case of `CC1(C)C(=O)Nc2cc3[nH]c(-c4ccncc4)nc3cc21` [ADIBENDAN], the figures for the Max in assay [5], in [6] and in assay [7] were 2000 mmHg/s, 2000 mmHg/s and 3700 mmHg/s, respectively. In addition, the ED1.5 in assay [1] was 0.01 mg/kg; in assay [3], 0.01 mg/kg; in assay [8], 0.2 mg/kg.
`CCC1C(=O)Nc2cc3[nH]c(-c4cccnc4)nc3cc21` (configuration not stated): the values for the ED1.5 in assay [1] and in [3] were 0.39 mg/kg and 0.15 mg/kg, respectively. The Max in [9] is 2300 mmHg/s; in assay [4] it was 4000 mmHg/s.
Take `O=C1Nc2cc3[nH]c(-c4ccncc4)nc3cc2C12CCCC2`: the Max was determined as 3300 mmHg/s in assay [10], 2800 mmHg/s in [9] and 2.2 in [11]. The ED1.5 worked out at 0.2 mg/kg in assay [1], 0.08 mg/kg in assay [3] and 0.77 mg/kg in assay [8].
`O=C1Nc2cc3[nH]c(-c4ccncc4)nc3cc2C1C1CCCC1` (configuration not stated) yielded an ED1.5 in assay [1] above 10 mg/kg.
Take `CCC1C(=O)Nc2cc3[nH]c(-c4ccncc4)nc3cc21` (configuration not stated): the results for the Max in [10], in [5] and in assay [6] were 4500 mmHg/s, 2300 mmHg/s and 2500 mmHg/s, respectively. For the same compound, the ED1.5 stood at 0.06 mg/kg in [1], 0.04 mg/kg in [3] and 0.09 mg/kg in assay [8].
In the case of `CC1(C)C(=O)Nc2cc3[nH]c(Cc4ccncc4)nc3cc21`, the values for the ED1.5 in [1] and in [3] were 1.14 mg/kg and 0.6 mg/kg, respectively. The Max was found to be 3800 mmHg/s in [12] and 4100 mmHg/s in assay [4].
`CC1(C)C(=O)Nc2cc3[nH]c(-c4ccccn4)nc3cc21`: the Max in assay [10] was determined as 2400 mmHg/s; in [13], 2700 mmHg/s; in assay [11], 1.7. Also, the results for the ED1.5 in assay [1], in assay [3] and in assay [8] were 0.96 mg/kg, 0.23 mg/kg and 1.11 mg/kg, respectively.
In turn, `CC1(C)C(=O)Nc2cc3[nH]c(/C=C/c4cccnc4)nc3cc21` came in with an ED1.5 in [1] of 1.21 mg/kg. This compound yielded a Max in [4] of 4300 mmHg/s.
Take `CC(C)C1C(=O)Nc2cc3[nH]c(-c4ccncc4)nc3cc21` (configuration not stated): the ED1.5 in [1] was above 3 mg/kg. The compound also returned a Max in assay [4] of 2200 mmHg/s.
With `CC1(C)C(=O)Nc2cc3[nH]c(-c4cccnc4)nc3cc21`, the Max worked out at 3500 mmHg/s in assay [10], 3500 mmHg/s in assay [6] and 2.5 in assay [11]. Further, the ED1.5 turned out to be 1 mg/kg in assay [1], 0.02 mg/kg in assay [3] and 0.51 mg/kg in assay [8].
As for `Cc1[nH]c(=O)c(C#N)cc1-c1ccncc1` [MILRINONE], the Max in assay [5] was determined as 2000 mmHg/s; in assay [12], 3000 mmHg/s; in assay [4], 3400 mmHg/s. The ED1.5 was determined as 0.14 mg/kg in assay [1], 0.13 mg/kg in assay [3] and 0.4 mg/kg in assay [8].
As to `CCOC(=O)C1(C)C(=O)Nc2cc3[nH]c(-c4ccncc4)nc3cc21` (configuration not stated), the Max in assay [10] was 4200 mmHg/s; in assay [13] it was 3700 mmHg/s; in assay [11], above 3.6. The ED1.5 in [1] was determined as 0.09 mg/kg; in assay [3], 0.25 mg/kg; in [8], 0.64 mg/kg.
Consider `CC1C(=O)Nc2cc3[nH]c(-c4cccnc4)nc3cc21` (configuration not stated), for which the results for the Max in assay [10], in [5] and in assay [6] were 4600 mmHg/s, 2400 mmHg/s and 2300 mmHg/s, respectively. Moreover, the ED1.5 was found to be 0.06 mg/kg in [1], 0.03 mg/kg in assay [3] and 0.08 mg/kg in [8].
As to `CC1C(=O)Nc2cc3[nH]c(-c4ccncc4)nc3cc21` (configuration not stated), the ED1.5 in [1] stood at 0.02 mg/kg; in assay [3], 0.01 mg/kg; in assay [8], 0.58 mg/kg. The Max was 4400 mmHg/s in assay [2], 1.7 in assay [11] and 2500 mmHg/s in [14].
As for `COc1nc(C)ccc1-c1nc2cc3c(cc2[nH]1)C(C)(C)C(=O)N3`, in assay [1], the ED1.5 is above 10 mg/kg.
On the same count and under the same terms, under `CC1(C)C(=O)Nc2cc3[nH]c(CCc4ccncc4)nc3cc21` stands above 10 mg/kg.
As for `Cc1cc(-c2nc3cc4c(cc3[nH]2)C(C)(C)C(=O)N4)ccn1`, the Max was found to be 1800 mmHg/s in assay [5], 2500 mmHg/s in [2] and 2700 mmHg/s in assay [14]. The ED1.5 in assay [1] is 0.29 mg/kg; in assay [3] it was 0.03 mg/kg; in assay [8], 0.51 mg/kg.
Take `CC1(C)C(=O)Nc2cc3[nH]c(-c4cc[n+]([O-])cc4)nc3cc21`: the figures for the ED1.5 in assay [1] and in assay [8] were 0.03 mg/kg and 0.44 mg/kg, respectively. The Max was found to be 4900 mmHg/s in [2] and 1800 mmHg/s in assay [15].
As to `CC1(C(=O)NN)C(=O)Nc2cc3[nH]c(-c4ccncc4)nc3cc21` (configuration not stated), the ED1.5 in assay [1] was above 10 mg/kg.
`CC1(C)C(=O)Nc2cc3[nH]c(-c4ccnc(O)c4)nc3cc21`: the ED1.5 in assay [1] amounted to 0.87 mg/kg; in assay [3] it was 0.21 mg/kg. Besides, the Max was found to be 2400 mmHg/s in assay [9] and 3400 mmHg/s in assay [4].
In assay [1], `Cc1ccc(-c2nc3cc4c(cc3[nH]2)C(C)(C)C(=O)N4)cn1` returned an ED1.5 above 3 mg/kg.
